In ChEMBL document CHEMBL4219067, “Synthesis and activity evaluation of a series of cholanamides as modulators of the liver X receptors” (Bioorg Med Chem, 2018) one finds Activity and inhibition data, which are given here for six compounds.

What all share (type): cell-based
For assay [1], the target named is T1, Oxysterols receptor LXR-alpha (Homo sapiens) (UniProt Q13133).
T1 sequence (whole entry): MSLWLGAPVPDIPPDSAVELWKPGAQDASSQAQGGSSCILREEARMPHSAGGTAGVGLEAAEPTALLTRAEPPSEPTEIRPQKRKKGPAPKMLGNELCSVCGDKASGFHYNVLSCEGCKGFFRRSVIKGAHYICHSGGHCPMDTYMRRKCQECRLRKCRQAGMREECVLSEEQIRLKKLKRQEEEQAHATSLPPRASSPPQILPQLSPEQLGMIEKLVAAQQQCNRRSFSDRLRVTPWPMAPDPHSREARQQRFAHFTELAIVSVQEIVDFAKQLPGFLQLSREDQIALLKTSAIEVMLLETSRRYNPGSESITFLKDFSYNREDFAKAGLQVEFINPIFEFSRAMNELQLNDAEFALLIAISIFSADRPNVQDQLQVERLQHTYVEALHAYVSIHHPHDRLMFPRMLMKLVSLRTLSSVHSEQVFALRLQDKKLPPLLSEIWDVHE
As to the kind of experiment: Agonist activity at human full length LXRalpha expressed in […] cells co-expressing human pSG5/RXRalpha at 10 uM after 18 hrs by luciferase reporter gene assay relative to GW3965. In a few lines: (§1)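 BHK21 cells co-transfected with an RXR plasmid, a full-length human LXRα or LXRβ expression vector and the pGL3/LRELuc reporter. Steroids were added alone at 10 µM and luciferase activity was read. Activity is expressed as % induction relative to GW3965 1 µM (100%). Means ± S.E. of 3 independent experiments; one-way ANOVA with Dunnett's test versus the no-steroid control.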
Background: Reporter assays use an easily measured gene product as a stand-in for the process of interest.

For assay [2], the target named is T2, Oxysterols receptor LXR-beta (Homo sapiens) (UniProt P55055).
T2 sequence (whole entry): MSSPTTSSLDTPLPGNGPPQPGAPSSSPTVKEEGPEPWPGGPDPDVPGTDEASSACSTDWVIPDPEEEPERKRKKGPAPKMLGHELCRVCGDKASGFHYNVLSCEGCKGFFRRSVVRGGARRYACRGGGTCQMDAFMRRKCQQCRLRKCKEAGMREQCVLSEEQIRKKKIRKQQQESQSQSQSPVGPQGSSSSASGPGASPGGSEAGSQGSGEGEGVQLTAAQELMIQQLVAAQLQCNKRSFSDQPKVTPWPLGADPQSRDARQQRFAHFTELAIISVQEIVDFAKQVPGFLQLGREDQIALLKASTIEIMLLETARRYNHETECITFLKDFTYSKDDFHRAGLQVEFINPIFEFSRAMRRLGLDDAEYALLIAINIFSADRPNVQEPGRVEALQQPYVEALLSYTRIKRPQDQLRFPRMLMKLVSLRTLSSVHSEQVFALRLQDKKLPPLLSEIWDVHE
As to the kind of experiment: Agonist activity at human full length LXRbeta expressed in […] cells co-expressing human pSG5/RXRalpha at 10 uM after 18 hrs by luciferase reporter gene assay relative to GW3965. The procedure, abridged:
as §1

For assay [3], the target named is T2, Oxysterols receptor LXR-beta (Homo sapiens). Description: Antagonist activity at human full length LXRbeta expressed in […] cells co-expressing human pSG5/RXRalpha assessed as inhibition of GW3965-induced receptor activation at 10 uM after 18 hrs by luciferase reporter gene assay. In a few lines:
(§2)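 Antagonist mode in BHK21 cells co-transfected with an RXR plasmid, a full-length human LXRα or LXRβ vector and the pGL3/LRELuc luciferase reporter. Steroids at 10 µM were co-administered with the synthetic agonist GW3965. Luciferase output is given as % of the GW3965 1 µM response. Means ± S.E., n=3 independent experiments; Dunnett's test after one-way ANOVA.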

Assay [4] deals with T1, Oxysterols receptor LXR-alpha (Homo sapiens). Description: Antagonist activity at human full length LXRalpha expressed in […] cells co-expressing human pSG5/RXRalpha assessed as inhibition of GW3965-induced receptor activation at 10 uM after 18 hrs by luciferase reporter gene assay. In a few lines: as §2

Molecules are shown by their SMILES. Active and inactive are the calls of the source. The rule behind the calls is not given here.

Take `C[C@H](CCC(=O)N(C)C)[C@H]1CC[C@H]2[C@@H]3CC[C@@H]4C[C@H](O)CC[C@]4(C)[C@H]3CC[C@]12C`: in assay [1], the result was Active. For the same compound, the result in assay [2] was inactive.

As for `C[C@H](CCC(=O)N(C)C)[C@H]1CC[C@H]2[C@@H]3CC[C@H]4C[C@H](O)[C@@H]5C[C@]4(CO5)[C@H]3CC[C@]12C`, the result in assay [1] and in assay [2] was inactive. Besides, the inhibition entry in assay [3] and in assay [4] was “Active” throughout.

Turning to `C[C@H](CCC(=O)N(C)C)[C@H]1CC[C@H]2[C@@H]3C[C@@H]4OC[C@@]5(CC[C@@H](O)C=C45)[C@H]3CC[C@]12C`, the result in assay [1] was Active. Further, the inhibition entry in assay [3] is “inactive”.

Turning to `C[C@H](CCC(=O)N(C)C)[C@H]1CC[C@H]2[C@@H]3CC=C4C[C@@H](O)CC[C@]4(C)[C@H]3CC[C@]12C`, the outcome in assay [1] and in assay [2] was Active. The inhibition entry in assay [3] and in assay [4] was “Active” throughout.

In the case of `C[C@H](CCC(=O)N(C)C)[C@H]1CC[C@H]2[C@@H]3C[C@H](O)[C@@H]4C[C@H](O)CC[C@]4(C)[C@H]3CC[C@]12C`, the inhibition entry in assay [3] and in assay [4] was “Active” each time. For the same compound, the outcome in assay [2] was Active.

Consider `C[C@H](CCC(=O)N(C)C)[C@H]1CC[C@H]2[C@@H]3CC[C@H]4C[C@@H](O)[C@@H]5C[C@]4(CO5)[C@H]3CC[C@]12C`, for which the result in assay [1] and in assay [2] was inactive. Further, the inhibition result in assay [3] and in assay [4] was “Active” in each case.
